# This is one part of a sample in which hits are shown more often than they occur.
# CD11b adhes enh: enhancers of human CD11b/CD18 binding to fibrinogen; K562 CD11b/CD18 adhesion to fibrinogen, ATPlite luminescence; AID 1499; 0.07% of 93,000 active; activation, % at 10 µM;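 active = 10 µM primary screen giving 50% or more activity, confirmed by 40% or more on retest at that dose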
# Target sequence (P05107 whole entry, looked up, other chains not shown): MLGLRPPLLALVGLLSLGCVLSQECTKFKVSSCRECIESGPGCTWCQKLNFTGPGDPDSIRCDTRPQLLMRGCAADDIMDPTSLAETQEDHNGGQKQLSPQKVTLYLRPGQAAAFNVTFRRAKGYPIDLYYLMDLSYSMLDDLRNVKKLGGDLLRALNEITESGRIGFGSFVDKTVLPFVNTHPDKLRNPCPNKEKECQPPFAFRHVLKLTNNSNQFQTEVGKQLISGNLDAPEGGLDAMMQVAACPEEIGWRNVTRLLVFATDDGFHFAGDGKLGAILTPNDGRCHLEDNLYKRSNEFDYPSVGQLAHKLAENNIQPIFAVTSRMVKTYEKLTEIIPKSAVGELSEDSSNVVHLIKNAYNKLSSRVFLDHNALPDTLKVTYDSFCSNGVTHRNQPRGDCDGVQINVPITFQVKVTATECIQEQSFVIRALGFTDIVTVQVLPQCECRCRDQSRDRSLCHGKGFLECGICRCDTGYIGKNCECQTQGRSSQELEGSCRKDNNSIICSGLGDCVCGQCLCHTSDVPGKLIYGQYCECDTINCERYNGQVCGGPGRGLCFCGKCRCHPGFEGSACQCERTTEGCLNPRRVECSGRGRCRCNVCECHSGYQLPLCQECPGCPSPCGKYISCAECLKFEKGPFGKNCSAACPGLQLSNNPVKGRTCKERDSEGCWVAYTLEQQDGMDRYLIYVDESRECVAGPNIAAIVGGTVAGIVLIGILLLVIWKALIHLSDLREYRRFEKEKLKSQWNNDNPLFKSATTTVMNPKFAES
# Ecoli tolC: E. coli tolC mutant growth inhibition. E. coli BW25113 tolC mutant growth, OD615. growth inhibition, % at 10 µM (by protocol). 2.2% of 65,000 active. AID 573;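 active = growth inhibition at or above a cutoff equal to the mean over every tested compound plus 3 SD, cut at about 60% in these data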;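 note: growth measured after 20 h incubation at 37 °C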
#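 Signal: optical density read at 615 nm; Assay system: E. coli ΔtolC::kan strain BW25113; Times: 20 h incubation with compound, 37 °C; Dosing: 10 µM final, single dose.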
# Mac1 fbg inh: CD11b/CD18-fibrinogen binding inhibition; inhibition, % at 10 µM; AID 1497; K562 CD11b/CD18 adhesion to fibrinogen, ATPlite luminescence; Mn2+ added to activate the integrin; 0.54% of 93,000 active; P05107+P11215;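 active = primary inhibition of 50% or more at 10 µM, then 40% or more on retest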
# E coli WT exp: blocks growth of wild type E. coli BW25113; OD600 absorbance; growth inhibition, % at 100 µM; 0.15% of 98,000 active;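 active = growth inhibition above about 50% at one test dose, limit read from the data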;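 note: growth measured after 20 h incubation at 37 °C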
# Hits are given with their value; – = inactive; · = not tested or not shown.
SMILES,CD11b adhes enh,Ecoli tolC,Mac1 fbg inh,E coli WT exp
CN(/N=C/c1ccc(O)cc1O)c1nc(-c2ccccc2)cc(-c2ccccc2)n1,–,·,–,·
O=C(N1CCN(c2ccccc2F)CC1)C12CC3CC(CC(C3)C1)C2,–,88.9,–,–
CCCCn1ccnc1C(=O)c1cccc(S(=O)(=O)N2CC(C)CC(C)C2)c1 (stereo unspecified),–,·,–,–
Cc1c(C#N)c2ccccc2n1CCOc1ccccc1F,–,–,–,–
COc1ccc(-c2csc(NC(=O)C3CCCCN3S(=O)(=O)c3ccccc3)n2)cc1 (stereo unspecified),–,·,–,–
O=C1OC(c2ccc(O)cc2)(c2ccc(O)cc2)c2ccccc21,·,72,·,·
c1ccc(CN2CCN(c3nc(-c4ccccc4)nc(-n4ccnc4)n3)CC2)cc1,–,64.6,–,–
COC(=O)c1[nH]c2cccc(OC)c2c1NC(=O)CN1CC2(C)CC1CC(C)(C)C2 (stereo unspecified),–,62,–,–
CCOC(=O)N1CCN(c2nc3ccccc3nc2C(C#N)S(=O)(=O)c2ccc(C)cc2)CC1 (stereo unspecified),–,77,–,–
CN(c1ccccc1)c1nc(N2CCCC2)nc(-n2ccnc2)n1,–,96.2,–,–
CCOc1ccc(Br)cc1/C(C)=N\NC1=NCCN1,–,·,84,–
COc1nnc(-c2ccc(N3CCCCC3)c(N)c2)c2ccccc12,·,63,·,·
O=C(Oc1ccc2ccccc2c1Cl)N1CCCCCC1,–,·,–,·
O=Nc1c2nc3ccccc3n(O)c-2c2ccccc12,–,87,–,–
COc1ccc(C2c3c(-c4ccccc4O)n[nH]c3C(=O)N2CCc2ccc(OC)c(OC)c2)cc1 (stereo unspecified),–,–,–,–
CC1CN(S(=O)(=O)c2ccc(C(=O)Nc3nnc(-c4ccc5c(c4)CCCC5)o3)cc2)CC(C)O1 (stereo unspecified),–,97,–,–
CCCCN(CC)S(=O)(=O)c1ccc(C(=O)Nc2nnc(-c3cccs3)o2)cc1,–,99.1,–,–
O=C(N1CCN(c2ccc(F)cc2)CC1)C12CC3CC(CC(C3)C1)C2,–,–,–,–
COCC(=O)Nc1sc2c(c1C(=O)OC)CCCC2,·,–,·,–
Cc1ccc(C2c3c(-c4ccccc4O)n[nH]c3C(=O)N2Cc2ccncc2)cc1 (stereo unspecified),·,69,·,–
CCOC(=O)c1ccc(NC(=O)c2ccccc2N(C)S(=O)(=O)c2ccccc2)cc1,–,·,–,·
CCOC(=O)c1c(NC(=O)C(C)NCc2ccco2)sc2c1CCC(C)C2 (stereo unspecified),–,·,–,–
CC(C)(C)C(=O)Nc1nc(=S)ss1,–,·,66,–
COC(=O)C(C(C)=O)C1=C/C(=N\S(=O)(=O)c2ccc(C)cc2)c2ccccc2C1=O (stereo unspecified),–,·,66,–
Cc1ccc(-c2nnc(-n3ncc(C#N)c3N)c3ccccc23)cc1C,–,·,–,·
SMILES,CD11b adhes enh,Ecoli tolC,Mac1 fbg inh,E coli WT exp
O=C(Nc1nncs1)C1COc2ccccc2O1 (stereo unspecified),–,–,–,–
Cc1ccc(S(=O)(=O)NCCSc2nnc(N)s2)cc1,–,–,–,–
CC1(C)COC(c2ccc(F)c([N+](=O)[O-])c2)=N1,–,·,–,·
COc1ccc(Cn2c(N)c(C#N)c3nc4ccccc4nc32)cc1,–,·,–,–
CSc1nc2ccc(NS(=O)(=O)c3ccc(Cl)s3)cc2s1,–,99,82,–
COc1cccc(-c2nnc(NC(=O)c3ccc(S(=O)(=O)N4CCOCC4)cc3)o2)c1,–,94,–,–
CNc1nc(Nc2ccc(C(C)=O)cc2)nc(OC(C(F)(F)F)C(F)(F)F)n1,–,67.2,–,–
CCCCN(C)S(=O)(=O)c1ccc(C(=O)Nc2nnc(CSC)o2)cc1,–,98.5,–,–
Cc1cccc(OCCn2c(NC(=O)c3ccco3)nc3ccccc32)c1,–,98,–,–
COc1ccc(C)cc1NC(=O)CSc1nnc(COc2ccc(Cl)cc2)n1Cc1ccco1,–,–,–,–
Cn1c(-c2ccccc2)c[n+]2c1-c1ccccc1C2,–,·,–,·
CN(C)c1ccc(C(=O)n2nnc3ccccc32)cc1,–,·,–,–
CCCCCCCCCCCC(=O)N/N=C/c1ccco1,–,·,–,–
Cc1cccnc1NC1(C(F)(F)F)N=C(c2ccccc2)NC1=O (stereo unspecified),·,·,·,–
CSc1cccc(NC(=O)C(C)NS(=O)(=O)c2ccc(F)cc2)c1 (stereo unspecified),–,·,–,–
COc1cc2cc(C(c3nnnn3C3CCCCC3)N(C)C3CCCCC3)c(=O)[nH]c2cc1OC (stereo unspecified),–,75,–,–
CCOC(=S)SCC(=O)N1CCc2cc(OC)ccc2C1C1C(=O)CCCC1=O (stereo unspecified),–,·,–,·
Cc1cccc(S(=O)(=O)Nc2ccc(C)c3c2OC(C)(C)C3)c1,–,·,–,–
Cn1c(=O)c2c(nc(Br)n2CCCc2ccccc2)n(C)c1=O,–,–,–,–
Cc1ccccc1NC1=C/C(=N\S(=O)(=O)c2cccs2)c2ccccc2C1=O,–,·,–,–
CN(Cc1ccccc1)c1nc2c(c(=O)n(C)c(=O)n2C)n1CCCc1ccccc1,–,100,–,–
COc1ccc(C)cc1NC(=O)CSc1nnc(COc2ccccc2)n1Cc1ccco1,–,75.5,–,–
Brc1cc(Br)c2nc(-c3cccs3)ccc2c1,–,·,–,–
Cc1ccc(S(=O)(=O)NCCSc2nnnn2-c2cc(C)ccc2C)cc1,–,68.0,–,–
CCCCNC(=O)Nc1nnc(-c2ccc(OCC)cc2)o1,–,·,–,–
SMILES,CD11b adhes enh,Ecoli tolC,Mac1 fbg inh,E coli WT exp
CC(C)C1O/C(=N/C(=O)Nc2ccc(Cl)c(Cl)c2)NC1=O (stereo unspecified),–,98,–,53
CC1CCCCN1C(=O)/C(=C\c1ccccc1)c1ccccc1 (stereo unspecified),·,·,·,–
O=S(=O)(CCOc1ccccc1)c1nc2ccccc2[nH]1,–,–,–,–
Cc1ccc(CNC(=O)COc2ccc(C(=O)c3ccc(F)cc3)cc2)cc1,–,·,–,·
C=C(C)COc1ccc(-c2n[nH]c(C)c2Oc2ccccc2OC)c(O)c1,–,88,–,–
CCOCCn1c(CN(Cc2ccccc2)Cc2ccccc2)nc2c1c(=O)n(C)c(=O)n2C,–,68,–,–
Cc1nc2c(C(=O)NCCC(C)C)c[nH]n2c(=O)c1Cc1ccccc1F,–,·,80.8,–
CCC(Oc1ccccc1)C(=O)Nc1nnc(C(F)(F)F)s1 (stereo unspecified),–,87,74,–
Cc1cc(OCCCC(=O)N2CCCCC2)cc(C)c1Cl,–,63,–,–
O=C(c1cccn2c(=O)c3ccc(Cl)cc3nc12)N1CCN(Cc2ccc3c(c2)OCO3)CC1,–,–,–,–
CCCc1ccc(-c2cc(C(=O)NN3CCOCC3)c3ccccc3n2)cc1,–,·,–,–
O=c1oc2c3c4c(cc2c2c1CCC2)OCCN4CCC3,–,–,–,–
Cc1cccc(N2CCN(C(=O)C34CC5CC(CC(C5)C3)C4)CC2)c1C,–,63.4,–,–
CCC(C)c1ccccc1NC(=O)COC(=O)c1ccc2c(c1)S(=O)(=O)c1ccccc1C2=O (stereo unspecified),–,·,–,·
O=C(Nc1nc2ccccc2n1CCOc1ccccc1)c1ccco1,–,–,–,–
Cn1c(C(C#N)C(=O)c2sc3ccccc3c2Cl)nc2ccccc21 (stereo unspecified),–,–,–,–
